# Results: paper PMC11843339 (ACS Bio & Med Chem Au, 2024)
# Like-named read-outs stand apart in the source and are kept apart here.
# Tests used:
# 143B = experiment: MTT cytotoxicity assay, 143B cells; assay type: cell-based, human; conditions: 72 h, read-out: cytotoxic activity IC50
# In short: (§1)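 Human osteosarcoma cells (from ATCC) were seeded at 5 × 10^3 per well and left to attach overnight at 37 °C, 5% CO2. They were then exposed to test compound for 72 h. Medium was replaced with 0.5 mg/mL MTT in culture medium for 2 h at 37 °C, and formazan was dissolved in DMSO. OD was read at 570 nm, survival was calculated as % of untreated control OD, and runs were done in triplicate.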
# MNNG/HOS = experiment: MTT cytotoxicity assay, MNNG/HOS cells; assay type: cell-based, human; conditions: 72 h, read-out: cytotoxic activity IC50
# In short: as §1
# U2OS = experiment: MTT cytotoxicity assay, U2OS cells; assay type: cell-based, human; conditions: 72 h, read-out: cytotoxic activity IC50
# In short: as §1
# SaOS-2 = experiment: MTT cytotoxicity assay, SaOS-2 cells; assay type: cell-based, human; conditions: read-out: cytotoxic activity IC50
# In short: as §1
# [1] = test system: osteosarcoma cancer cell lines (MNNG/HOS, U2OS, 143B, SaOS-2); experiment: MTT cytotoxicity, summary over osteosarcoma cell lines; assay type: cell-based, human; conditions: for IC50: Homo sapiens, 72 h, read-out: IC50 range against all OS cell lines
# In short: as §1
# [2] = MTT cell viability, normal osteoblast cells hFOB 1.19; assay type: cell-based, human; conditions: human, hFOB 1.19 normal osteoblast cells
# In short: (§2)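 Normal human osteoblasts (hFOB 1.19, from ATCC) were exposed to test compound at 0.1, 1.0, 10.0 and 100.0 μM for 72 h. Viability was read by MTT: 0.5 mg/mL for 2 h at 37 °C, DMSO solubilisation, OD at 570 nm. Values are expressed relative to untreated control set at 100%, as mean ± SD (n = 3).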
# human IMPDH1 = human IMPDH1 (Homo sapiens, UniProt P20839); experiment: IMPDH1 inhibitory assay; assay type: biochemical
# Sequence of human IMPDH1 (P20839 whole entry): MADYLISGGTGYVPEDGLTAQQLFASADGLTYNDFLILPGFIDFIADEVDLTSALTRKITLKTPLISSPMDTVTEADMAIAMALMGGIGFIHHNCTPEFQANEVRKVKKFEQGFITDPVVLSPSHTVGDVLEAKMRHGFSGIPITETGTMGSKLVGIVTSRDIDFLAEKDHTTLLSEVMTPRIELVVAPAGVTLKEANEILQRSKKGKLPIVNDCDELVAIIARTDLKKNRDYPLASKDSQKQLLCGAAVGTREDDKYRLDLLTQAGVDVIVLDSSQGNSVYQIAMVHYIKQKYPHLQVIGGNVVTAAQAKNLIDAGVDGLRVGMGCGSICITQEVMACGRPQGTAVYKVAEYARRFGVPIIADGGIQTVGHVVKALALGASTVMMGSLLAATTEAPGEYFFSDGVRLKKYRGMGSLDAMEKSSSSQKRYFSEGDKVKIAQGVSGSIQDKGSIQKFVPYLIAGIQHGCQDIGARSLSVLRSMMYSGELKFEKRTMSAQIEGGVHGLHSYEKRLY
# hFOB 1.19 = experiment: MTT cell viability, normal osteoblast cells hFOB 1.19; assay type: cell-based, human; conditions: at the tested concentrations (0.1-100 μM), in words
# In short: as §2
# human IMPDH2 = human IMPDH2 (Homo sapiens, UniProt P12268); experiment: IMPDH2 inhibitory assay; assay type: biochemical
Molecule,"IC50 (143B; Homo sapiens, 143B) [µM]","IC50 (MNNG/HOS; Homo sapiens, HOS) [µM]","IC50 (U2OS; Homo sapiens, U2OS) [µM]","IC50 (SaOS-2; Homo sapiens, SAOS-2, 72 h) [µM]",IC50 [1] [µM],further results
"COc1c(C)c2c(c(O[Si](c3ccccc3)(c3ccccc3)C(C)(C)C)c1C/C=C(\C)CCC(=O)O[Si](c1ccccc1)(c1ccccc1)C(C)(C)C)C(=O)OC2 [Compound 2b, tert-Butyldiphenylsilyl (E)-6-(4-((tert-Butyldiphenylsilyl)oxy)-6-methoxy-7-methyl-3-oxo-1,3-dihydroisobenzofuran-5-yl)-4-methylhex-4-enoate]",5.85 ± 0.54,1.18 ± 0.74,2.52 ± 0.96,5.8 ± 1.15,1.18 to 5.85,
"COc1c(C)c2c(c(O)c1C/C=C(\C)CCC(=O)OC(c1ccccc1)(c1ccccc1)c1ccccc1)C(=O)OC2 [Compound 2e, Trityl (E)-6-(4-Hydroxy-6-methoxy-7-methyl-3-oxo-1,3-dihydroisobenzofuran-5-yl)-4-methylhex-4-enoate]",5.13 ± 1.1,0.68 ± 0.11,0.98 ± 0.035,4.83 ± 0.5,0.68 to 5.13,
"COc1c(C)c2c(c(O)c1C/C=C(\C)CCC(=O)O[Si](C(C)C)(C(C)C)C(C)C)C(=O)OC2 [Compound 4c, Triisopropylsilyl (E)-6-(4-Hydroxy-6-methoxy-7-methyl-3-oxo-1,3-dihydroisobenzofuran-5-yl)-4-methylhex-4-enoate]",35 ± 9.9,5.7 ± 0.71,0.92,5.5 ± 1.51,,
"COc1ccc(CCOC(=O)CC/C(C)=C/Cc2c(OC)c(C)c3c(c2O[Si](c2ccccc2)(c2ccccc2)C(C)(C)C)C(=O)OC3)cc1 [Compound 5c, 4-Methoxyphenethyl (E)-6-(4-((tert-Butyldiphenylsilyl)oxy)-6-methoxy-7-methyl-3-oxo-1,3-dihydroisobenzofuran-5-yl)-4-methylhex-4-enoate]",14.5 ± 4.95,43.5 ± 2.12,10.2 ± 1.06,39.5 ± 0.71,,
"COc1c(C)c2c(c(O)c1C/C=C(\C)CCC(=O)OCCc1ccc(F)cc1)C(=O)OC2 [Compound 6b, 4-Fluorophenethyl (E)-6-(4-Hydroxy-6-methoxy-7-methyl-3-oxo-1,3-dihydroisobenzofuran-5-yl)-4-methylhex-4-enoate]",2 ± 0.14,,7 ± 2.12,5.75 ± 1.06,,
"COc1c(C)c2c(c(O[Si](C(C)C)(C(C)C)C(C)C)c1C/C=C(\C)CCC(=O)O[Si](C(C)C)(C(C)C)C(C)C)C(=O)OC2 [Compound 2c, Triisopropylsilyl (E)-6-(6-Methoxy-7-methyl-3-oxo-4-((triisopropylsilyl)oxy)-1,3-dihydroisobenzofuran-5-yl)-4-methylhex-4-enoate]",63.1 ± 3.2,6.82 ± 3.51,24.43 ± 0.04,17.4 ± 9.03,6.82 to 63.9,
"COc1c(C)c2c(c(O)c1C/C=C(\C)CCC(=O)ON1C(=O)c3ccccc3C1=O)C(=O)OC2 [Compound 6a, 1,3-Dioxoisoindolin-2-yl (E)-6-(4-Hydroxy-6-methoxy-7-methyl-3-oxo-1,3-dihydroisobenzofuran-5-yl)-4-methylhex-4-enoate]",4.85 ± 1.48,,1.38 ± 0.6,6.9,,
"(E)-6-(4-((tert-Butyldimethylsilyl)oxy)-6-methoxy-7-methyl-3-oxo-1,3-dihydroisobenzofuran-5-yl)-4-methylhex-4-enoic acid [Compound 3b]",,,,,,"IC50 (143B; 143B cells, MTT): 4.74 ± 0.76 µM; IC50 (MNNG/HOS; MNNG cells, MTT): 1.15 ± 0.35 µM; IC50 (U2OS; U2OS cells, MTT): 2.96 ± 2.32 µM; IC50 (SaOS-2; SaOS cells, MTT, 72 h): 4.58 ± 1.05 µM"
"COc1c(C)c2c(c(O)c1C/C=C(\C)CCC(=O)O)C(=O)OC2 [MPA 1, Mycophenolic acid, reference compound]",1.55 ± 0.49,0.64 ± 0.08,0.68 ± 0.04,4 ± 0.28,0.64 to 4,"viability at 72 h, 0.1 µM [2]: 74.3 ± 4.24%; viability at 72 h, 1 µM [2]: 20.1 ± 1.41%; viability at 72 h, 10 µM [2]: 7.13 ± 0.67%; viability at 72 h, 100 µM [2]: 3.38 ± 3.4%; Ki (human IMPDH1): 0.136 µM"
"COc1c(C)c2c(c(O[Si](C)(C)C(C)(C)C)c1C/C=C(\C)CCC(=O)O[Si](C)(C)C(C)(C)C)C(=O)OC2 [Compound 2a, tert-Butyldimethylsilyl (E)-6-(4-((tert-Butyldimethylsilyl)oxy)-6-methoxy-7-methyl-3-oxo-1,3-dihydroisobenzofuran-5-yl)-4-methylhex-4-enoate]",4.12 ± 0.28,1.36 ± 0.76,3.8 ± 0.88,5.43 ± 2.87,1.36 to 5.43,
"COc1c(C)c2c(c(O)c1C/C=C(\C)CCC(=O)O[Si](c1ccccc1)(c1ccccc1)C(C)(C)C)C(=O)OC2 [Compound 4b, tert-Butyldiphenylsilyl (E)-6-(4-Hydroxy-6-methoxy-7-methyl-3-oxo-1,3-dihydroisobenzofuran-5-yl)-4-methylhex-4-enoate]",6.8 ± 1.41,13 ± 4.24,1.85 ± 0.07,1.85 ± 0.35,,
"COc1c(C)c2c(c(O[Si](c3ccccc3)(c3ccccc3)C(C)(C)C)c1C/C=C(\C)CCC(=O)ON1C(=O)c3ccccc3C1=O)C(=O)OC2 [Compound 5a, 1,3-Dioxoisoindolin-2-yl (E)-6-(4-((tert-Butyldiphenylsilyl)oxy)-6-methoxy-7-methyl-3-oxo-1,3-dihydroisobenzofuran-5-yl)-4-methylhex-4-enoate]",31 ± 1.41,19.5 ± 3.54,10.2 ± 3.89,12,,
"COc1c(C)c2c(c(O[Si](C)(C)C(C)(C)C)c1C/C=C(\C)CCC(=O)O)C(=O)OC2 [Compound 3a, (E)-6-(4-((tert-Butyldimethylsilyl)oxy)-6-methoxy-7-methyl-3-oxo-1,3-dihydroisobenzofuran-5-yl)-4-methylhex-4-enoic acid]",3.9 ± 0.76,0.86 ± 0.2,2.31 ± 1.26,4.55 ± 2.6,,
"COc1c(C)c2c(c(O)c1C/C=C(\C)CCC(=O)O[Si](c1ccccc1)(c1ccccc1)c1ccccc1)C(=O)OC2 [Compound 2d, Triphenylsilyl (E)-6-(4-Hydroxy-6-methoxy-7-methyl-3-oxo-1,3-dihydroisobenzofuran-5-yl)-4-methylhex-4-enoate]",1.65 ± 0.26,0.64 ± 0.15,1.01 ± 0.4,2.27 ± 0.68,0.64 to 2.27,"viability at 72 h, 0.1 µM [2]: 93.9 ± 1.01%; viability at 72 h, 1 µM [2]: 92 ± 1.78%; viability at 72 h, 10 µM [2]: 84.5 ± 2.95%; viability at 72 h, 100 µM [2]: 73.3 ± 1.39%; cytotoxicity to human normal osteoblast cells (hFOB 1.19) (hFOB 1.19): low cytotoxicity; Ki (human IMPDH1; read-out: Ki,app (apparent tight-binding inhibition constant), IMPDH1, IMP 100 μM, NAD+ 200 μM, NO = No inhibition observed): > 100 µM; Ki (human IMPDH2): 1.8 µM; fold more potent than carbon compound 2e ([1]; 143B and SaOS cell lines, versus 2e): 2 to 3 fold"
"COc1ccc(CCOC(=O)CC/C(C)=C/Cc2c(O)c3c(c(C)c2OC)COC3=O)cc1 [Compound 6c, 4-Methoxyphenethyl (E)-6-(4-Hydroxy-6-methoxy-7-methyl-3-oxo-1,3-dihydroisobenzofuran-5-yl)-4-methylhex-4-enoate]",2.6 ± 0.28,38 ± 11.3,7.35 ± 1.63,9 ± 1.41,,
"COc1c(C)c2c(c(O[Si](C(C)C)(C(C)C)C(C)C)c1C/C=C(\C)CCC(=O)O)C(=O)OC2 [Compound 3c, (E)-6-(6-Methoxy-7-methyl-3-oxo-4-((triisopropylsilyl)oxy)-1,3-dihydroisobenzofuran-5-yl)-4-methylhex-4-enoic acid]",6.31 ± 0.4,2.68 ± 1.02,3.75 ± 1.06,5.44 ± 0.82,,
